Reference: ChEMBL document CHEMBL1156338 (J Med Chem, 2010)
Calls of active or inactive are those of the source. No cut-off for these calls is given here.

Legend:
[1] = Cmax in porcine type 2 collagen-induced arthritis Lewis rat model at 0.01 to 1 mg/kg, po; assay type: ADME, organism-based; set-up: dose 0.01-1 mg/kg, route oral; details: in vivo
[2] = Trough plasma concentration in porcine type 2 collagen-induced arthritis Lewis rat model at 0.01 to 1 mg/kg, po after 24 hrs; assay type: ADME, organism-based; set-up: dose 0.01-1 mg/kg, route oral
[3] = molecular target: Mitogen-activated protein kinase 14 (Homo sapiens, UniProt Q16539); test: Inhibition of p38alpha at 1 uM relative to control
Chain of Mitogen-activated protein kinase 14 (Q16539 whole entry): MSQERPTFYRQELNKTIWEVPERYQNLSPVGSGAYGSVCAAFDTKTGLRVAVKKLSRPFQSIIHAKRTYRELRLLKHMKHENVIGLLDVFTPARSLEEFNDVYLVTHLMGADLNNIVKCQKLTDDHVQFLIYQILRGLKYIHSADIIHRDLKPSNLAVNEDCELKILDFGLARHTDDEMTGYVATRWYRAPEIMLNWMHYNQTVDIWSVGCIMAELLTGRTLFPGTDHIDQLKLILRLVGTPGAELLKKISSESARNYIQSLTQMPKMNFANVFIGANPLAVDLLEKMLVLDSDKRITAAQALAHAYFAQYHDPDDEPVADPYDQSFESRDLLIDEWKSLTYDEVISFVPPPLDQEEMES

[4] = Volume of distribution at steady state in Sprague-Dawley rat at 2 mg/kg, iv; assay type: ADME, organism-based; set-up: dose 2 mg/kg, route intravenous; details: in vivo, read-out: Vdss
THP-1 = test: Inhibition of LPS-induced TNFalpha production in human THP1 cells after 3 hrs; assay type: functional, cell-based; details: Homo sapiens, THP-1, 3 h; read-out: IC50
Outline: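 THP-1 cells at 1.5 x 10^6/mL in RPMI 1640, 10% heat-inactivated FBS, NEAA, 30 μM βME. 3-fold serial compound dilutions in DMSO, then LPS stimulation for 3 h at 37 C, 5% CO2. Secreted TNF-alpha read by electrochemiluminescent immunoassay; percent of DMSO control; IC50 is the mean of at least three independent curves.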

[5] = molecular target: T1, Mitogen-activated protein kinase 13 (Homo sapiens, UniProt O15264); test: Inhibition of p38delta
T1 sequence (O15264 whole entry): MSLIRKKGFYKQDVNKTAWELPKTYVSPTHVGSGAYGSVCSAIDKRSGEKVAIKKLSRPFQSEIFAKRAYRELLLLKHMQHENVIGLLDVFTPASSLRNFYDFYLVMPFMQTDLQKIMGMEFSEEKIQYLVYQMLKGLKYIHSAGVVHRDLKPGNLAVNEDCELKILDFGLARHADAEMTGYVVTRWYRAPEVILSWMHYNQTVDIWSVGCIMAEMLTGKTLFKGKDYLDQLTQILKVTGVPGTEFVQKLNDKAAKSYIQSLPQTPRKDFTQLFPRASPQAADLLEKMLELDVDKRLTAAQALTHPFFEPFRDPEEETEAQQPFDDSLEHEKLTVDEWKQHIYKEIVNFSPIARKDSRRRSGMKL

[6] = Oral bioavailability in Sprague-Dawley rat at 2 mg/kg; assay type: ADME, organism-based; details: in vivo
[7] = Half life in Sprague-Dawley rat at 2 mg/kg, iv; assay type: ADME, organism-based; set-up: dose 2 mg/kg, route intravenous; details: in vivo
Cytochrome P450 3A4 = Cytochrome P450 3A4 (Homo sapiens, UniProt P08684); test: Inhibition of CYP3A4 in human liver microsomes; assay type: ADME, Microsome
Chain of Cytochrome P450 3A4 (P08684 whole entry): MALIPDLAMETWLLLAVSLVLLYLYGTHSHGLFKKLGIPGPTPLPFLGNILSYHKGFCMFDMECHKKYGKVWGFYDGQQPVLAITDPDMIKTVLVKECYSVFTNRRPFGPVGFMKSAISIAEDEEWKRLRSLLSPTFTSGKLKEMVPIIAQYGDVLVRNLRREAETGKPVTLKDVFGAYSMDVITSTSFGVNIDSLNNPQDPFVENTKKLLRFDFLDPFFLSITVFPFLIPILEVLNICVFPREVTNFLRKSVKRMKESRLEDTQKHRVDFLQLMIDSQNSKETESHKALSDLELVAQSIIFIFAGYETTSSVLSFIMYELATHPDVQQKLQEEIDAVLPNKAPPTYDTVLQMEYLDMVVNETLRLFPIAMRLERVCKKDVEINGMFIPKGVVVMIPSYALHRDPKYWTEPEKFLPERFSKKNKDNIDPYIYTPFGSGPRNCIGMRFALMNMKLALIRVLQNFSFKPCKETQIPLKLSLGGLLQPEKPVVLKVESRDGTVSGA

[8] = molecular target: T2, Platelet-derived growth factor receptor alpha (Homo sapiens, UniProt P16234); test: Inhibition of PDGFRalpha at 1 uM relative to control
T2 sequence (P16234 whole entry): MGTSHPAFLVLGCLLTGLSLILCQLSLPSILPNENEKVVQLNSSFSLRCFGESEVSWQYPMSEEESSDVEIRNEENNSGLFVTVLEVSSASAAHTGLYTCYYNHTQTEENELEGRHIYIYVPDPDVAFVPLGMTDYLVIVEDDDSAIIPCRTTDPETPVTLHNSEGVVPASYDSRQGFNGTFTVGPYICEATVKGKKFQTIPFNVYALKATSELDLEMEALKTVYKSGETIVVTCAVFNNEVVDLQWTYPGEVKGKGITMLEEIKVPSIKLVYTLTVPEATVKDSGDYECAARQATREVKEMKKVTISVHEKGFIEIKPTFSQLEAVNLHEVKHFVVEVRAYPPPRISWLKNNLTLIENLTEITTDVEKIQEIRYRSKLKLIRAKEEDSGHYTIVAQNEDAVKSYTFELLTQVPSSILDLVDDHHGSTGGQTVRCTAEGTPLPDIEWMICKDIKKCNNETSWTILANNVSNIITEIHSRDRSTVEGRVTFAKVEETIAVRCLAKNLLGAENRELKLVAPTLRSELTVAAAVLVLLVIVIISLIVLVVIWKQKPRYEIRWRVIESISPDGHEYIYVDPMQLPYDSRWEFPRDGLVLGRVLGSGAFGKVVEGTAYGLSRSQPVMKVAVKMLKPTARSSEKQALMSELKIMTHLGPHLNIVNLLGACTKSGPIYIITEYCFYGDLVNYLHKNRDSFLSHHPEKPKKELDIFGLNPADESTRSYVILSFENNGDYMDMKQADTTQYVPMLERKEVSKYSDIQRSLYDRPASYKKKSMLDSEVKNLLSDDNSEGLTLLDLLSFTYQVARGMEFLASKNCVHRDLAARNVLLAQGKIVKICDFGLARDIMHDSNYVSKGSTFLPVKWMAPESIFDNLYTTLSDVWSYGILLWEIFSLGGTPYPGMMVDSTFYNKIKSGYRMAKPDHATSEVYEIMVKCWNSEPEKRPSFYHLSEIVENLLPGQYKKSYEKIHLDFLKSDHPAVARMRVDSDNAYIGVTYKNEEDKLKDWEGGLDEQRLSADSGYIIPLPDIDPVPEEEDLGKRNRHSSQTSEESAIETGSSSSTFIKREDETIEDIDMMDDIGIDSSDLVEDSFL

in vitro [9] = details: human, Caco-2
[10] = molecular target: Mitogen-activated protein kinase 11 (Homo sapiens, UniProt Q15759); test: Inhibition of p38beta at 1 uM relative to control
Chain of Mitogen-activated protein kinase 11 (Q15759 whole entry): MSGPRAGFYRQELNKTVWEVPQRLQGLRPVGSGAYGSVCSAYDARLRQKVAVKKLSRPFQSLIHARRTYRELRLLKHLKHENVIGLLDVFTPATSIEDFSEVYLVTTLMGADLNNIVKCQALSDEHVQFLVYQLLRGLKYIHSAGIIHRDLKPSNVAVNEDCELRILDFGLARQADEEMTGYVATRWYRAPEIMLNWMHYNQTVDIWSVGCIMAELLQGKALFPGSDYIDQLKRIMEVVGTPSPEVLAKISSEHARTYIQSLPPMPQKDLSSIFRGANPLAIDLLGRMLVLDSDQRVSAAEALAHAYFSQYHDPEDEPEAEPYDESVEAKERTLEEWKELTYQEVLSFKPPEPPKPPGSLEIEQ

[11] = Plasma protein binding in rat by ultrafiltration method; assay type: ADME, cell-free; details: read-out: PPB (converted)
Cytochrome P450 2D6 = Cytochrome P450 2D6 (Homo sapiens, UniProt P10635); test: Inhibition of CYP2D6 in human liver microsomes; assay type: ADME, Microsome
Chain of Cytochrome P450 2D6 (P10635 whole entry): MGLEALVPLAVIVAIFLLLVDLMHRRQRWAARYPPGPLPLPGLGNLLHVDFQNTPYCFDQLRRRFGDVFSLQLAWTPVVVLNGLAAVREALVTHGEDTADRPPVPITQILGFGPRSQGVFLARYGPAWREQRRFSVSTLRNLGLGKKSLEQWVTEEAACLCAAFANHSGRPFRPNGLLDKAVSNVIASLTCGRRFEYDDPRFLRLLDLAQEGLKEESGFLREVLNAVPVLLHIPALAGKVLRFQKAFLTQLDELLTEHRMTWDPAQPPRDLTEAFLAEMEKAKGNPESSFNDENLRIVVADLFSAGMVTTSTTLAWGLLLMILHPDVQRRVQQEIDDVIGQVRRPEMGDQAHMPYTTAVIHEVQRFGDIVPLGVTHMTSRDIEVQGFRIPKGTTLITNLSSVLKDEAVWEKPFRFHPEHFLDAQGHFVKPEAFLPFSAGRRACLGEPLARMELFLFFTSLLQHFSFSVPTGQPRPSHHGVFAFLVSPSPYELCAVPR

V79 = test: Genotoxicity in Chinese hamster V79 cells by micronucleus test; assay type: toxicity, cell-based, Cricetulus griseus
Rattus norvegicus [12] = test: Inhibition of MAPKAP2 phosphorylation in porcine type 2 collagen-induced arthritis Lewis rat ankles at 0.01 to 1 mg/kg, po by Western blotting; assay type: functional; details: dose mg/kg 0.01-1
Outline: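 Oral dosing once daily for 7 days in collagen-induced arthritic Lewis rats, vehicle 15% HPBCD, 1% HPMC, 1% Pluronic F68, pH 2.2. Ankles (n = 2/group) frozen at sacrifice, pulverized and lysed; 15 μg protein per lane for Western blot with phospho-MK2 antibody. Signal normalized to Akt and expressed as percent of vehicle-treated arthritic control.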

[13] = molecular target: T2, Platelet-derived growth factor receptor alpha; test: Binding affinity to PDGFRalpha
[14] = molecular target: T3, RAF proto-oncogene serine/threonine-protein kinase (Homo sapiens, UniProt P04049); test: Inhibition of RAF1 at 1 uM relative to control
T3 sequence (P04049 whole entry): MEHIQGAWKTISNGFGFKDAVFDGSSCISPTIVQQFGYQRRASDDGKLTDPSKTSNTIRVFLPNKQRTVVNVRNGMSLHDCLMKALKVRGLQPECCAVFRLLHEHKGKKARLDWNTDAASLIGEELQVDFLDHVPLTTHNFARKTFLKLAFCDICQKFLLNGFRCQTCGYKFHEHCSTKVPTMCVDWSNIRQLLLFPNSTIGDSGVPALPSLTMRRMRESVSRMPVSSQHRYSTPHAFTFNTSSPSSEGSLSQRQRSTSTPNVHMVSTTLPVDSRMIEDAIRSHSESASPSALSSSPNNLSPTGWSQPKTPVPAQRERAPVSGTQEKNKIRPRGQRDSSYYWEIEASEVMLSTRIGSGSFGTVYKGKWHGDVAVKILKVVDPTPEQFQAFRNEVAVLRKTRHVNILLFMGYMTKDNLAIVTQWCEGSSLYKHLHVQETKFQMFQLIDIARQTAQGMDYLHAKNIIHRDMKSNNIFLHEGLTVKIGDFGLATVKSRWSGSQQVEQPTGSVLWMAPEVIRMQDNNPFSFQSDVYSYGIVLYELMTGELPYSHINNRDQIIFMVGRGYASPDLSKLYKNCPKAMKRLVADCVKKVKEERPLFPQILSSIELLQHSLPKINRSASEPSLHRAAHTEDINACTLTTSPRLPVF

Rattus norvegicus [15] = test: Antiarthritic activity against porcine type 2 collagen-induced arthritis Lewis rat model assessed as area under the paw swelling curve at 0.01 to 1 mg/kg, po relative to control; assay type: functional, organism-based
Outline: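 Lewis rats immunized by intradermal porcine type II collagen emulsified 1:1 in incomplete Freund's adjuvant. Grouped at disease onset (day 0, 10-12 days post-immunization). Oral dosing once daily for 7 days in 15% HPBCD, 1% HPMC, 1% Pluronic F68, pH 2.2. Paw diameter measured daily days 0-7.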

[16] = Plasma protein binding in human by ultrafiltration method; assay type: ADME, cell-free; details: read-out: PPB (converted)
[17] = molecular target: T3, RAF proto-oncogene serine/threonine-protein kinase; test: Binding affinity to RAF1
[18] = Clearance in Sprague-Dawley rat at 2 mg/kg, iv; assay type: ADME, organism-based; set-up: dose 2 mg/kg, route intravenous; details: in vivo
[19] = AUC (0 to 24 hrs) in porcine type 2 collagen-induced arthritis Lewis rat model at 0.01 to 1 mg/kg, po; assay type: ADME, organism-based; set-up: dose 0.01-1 mg/kg, route oral; details: in vivo
Cytochrome P450 2B6 = molecular target: T4, Cytochrome P450 2B6 (Homo sapiens, UniProt P20813); test: Induction of CYP2B6 in human hepatocytes at 25 uM; assay type: ADME, cell-based, Hepatocyte
T4 sequence (P20813 whole entry): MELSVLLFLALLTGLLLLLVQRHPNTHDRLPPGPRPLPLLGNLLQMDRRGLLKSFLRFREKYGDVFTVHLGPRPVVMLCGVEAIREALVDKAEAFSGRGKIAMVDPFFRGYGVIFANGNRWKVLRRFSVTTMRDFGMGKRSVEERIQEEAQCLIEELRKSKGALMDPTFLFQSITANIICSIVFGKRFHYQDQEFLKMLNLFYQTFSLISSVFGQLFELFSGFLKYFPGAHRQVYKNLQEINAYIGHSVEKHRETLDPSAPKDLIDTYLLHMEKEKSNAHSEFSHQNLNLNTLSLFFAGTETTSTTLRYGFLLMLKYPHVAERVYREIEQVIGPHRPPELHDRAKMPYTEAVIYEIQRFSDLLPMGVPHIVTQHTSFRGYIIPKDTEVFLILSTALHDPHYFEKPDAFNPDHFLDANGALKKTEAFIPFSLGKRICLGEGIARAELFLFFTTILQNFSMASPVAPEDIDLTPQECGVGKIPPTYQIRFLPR

in vitro [20] = details: human, Caco-2; remark: listed apart in the source
Blood = test: Inhibition of IL-8 production in TNFalpha challenged human whole blood after 16 to 18 hrs; assay type: functional, tissue-based; details: Homo sapiens, Blood; read-out: IC50
Outline: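 Heparinized blood from healthy nonmedicated donors, 50% final in RPMI 1640 with 10% human AB serum. Ten-point compound titration preincubated 1 h at 37 C, 5% CO2, then TNF-alpha 1 nM final added for 16-18 h. Plasma IL-8 measured by electrochemiluminescent antibody sandwich assay; IC50 is the mean of at least three independent dose-response curves.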

For Cc1ccc(C(=O)NC2CC2)cc1-c1cc2cnn(-c3c(F)cccc3F)c2n(C)c1=O, the Cmax [1] was 11 nM, the concentration at 24 h [2] was 4.4 nM and the inhibition [3] was under 50%. It also gave a Vd [4] of 0.837 L/kg, an IC50 (THP-1) of 0.0006 µM and a Ki [5] of 2.1 µM. It also gave a bioavailability [6] of 43%, a half-life [7] of 2.7 h and an IC50 (Cytochrome P450 3A4) of over 25 µM. It also gave an inhibition [8] of under 50%, a Papp A→B (in vitro [9]) of 270 nm/s and an inhibition [10] of under 50%. For the same compound, the fraction unbound [11] was 0.087, the IC50 (Cytochrome P450 2D6) was over 25 µM and the Activity (V79) was “Non-toxic”. For the same compound, the ED50 (Rattus norvegicus [12]) was at most 0.01 mg/kg, the Kd [13] was 1.1 µM and the inhibition [14] was under 50%. The Activity (Rattus norvegicus [15]) was “Active”, the fraction unbound [16] was 0.079 and the Kd [17] was 1.1 µM. The clearance [18] was 0.22 L/h/kg, the AUC(0-t) [19] was 180 nM·h and the Activity (Cytochrome P450 2B6) was “Not Active”. For the same compound, the Papp B→A (in vitro [20]) was 270 nm/s and the IC50 (Blood) was 0.0017 µM.
